KCNK9 block = human KCNK9 channel inhibition | Q9NPC2 | HEK293 KCNK9, FluxOR thallium flux fluorescence; hits give low values | B-score at 10 µM | 310,000 tested, 1.2% active | AID 488922;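 active means ratio B-score over 3 SD below the library mean, with starting fluorescence within 5 SD of its mean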;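 further: negative B-score means less thallium flux so channel inhibition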
Target sequence (Q9NPC2 whole entry, looked up): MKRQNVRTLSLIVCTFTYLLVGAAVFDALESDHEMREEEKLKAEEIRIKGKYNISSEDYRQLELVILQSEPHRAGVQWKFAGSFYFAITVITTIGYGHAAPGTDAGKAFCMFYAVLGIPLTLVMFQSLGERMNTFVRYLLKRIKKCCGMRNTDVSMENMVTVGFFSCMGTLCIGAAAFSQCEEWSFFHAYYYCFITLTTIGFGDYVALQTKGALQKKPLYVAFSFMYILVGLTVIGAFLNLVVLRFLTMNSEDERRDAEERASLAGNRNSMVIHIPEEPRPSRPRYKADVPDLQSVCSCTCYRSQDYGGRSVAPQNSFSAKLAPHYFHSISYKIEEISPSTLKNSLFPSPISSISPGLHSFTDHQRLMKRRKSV
KCNQ1 act = potentiates or activates the human KCNQ1 potassium channel | P51787 | CHO-K1 KCNQ1, thallium flux FluxOR fluorescence; hits give high values | B-score at 10 µM | 310,000 tested, 0.35% active;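 active means fluorescence ratio B-score, a plate-corrected score, at least three library SD, with initial intensity B-score within 5 SD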
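Medium – assay buffer, equal DMSO in all wells · Material – CHO-K1 cell line with stable KCNQ1 potassium channel expression · Signal – kinetic FluxOR thallium fluorescence, 10-s 1-Hz baseline, 110-s post-stimulus read · Compound – single concentration per compound, DMSO matched to controls · Schedule – 37 °C overnight plating, 90-min dark dye load, 20-min compound pretreatment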
hERG protect = shields human hERG channel from block by proarrhythmic agents. Q12809. CHO-hERG, FluxOR thallium flux, dofetilide IC70 present. activation (rescue from dofetilide block), less the hit threshold, % at 10 µM. 310,000 tested, 0.51% active. AID 1511;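 active means activation above the mean of controls blocked by dofetilide plus 5 SD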;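 further: thallium influx through hERG after potassium depolarization seen as dye fluorescence rise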
KCNQ1 inh = inhibitors of human KCNQ1 potassium channel; AID 2642; B-score at 10 µM; 310,000 tested, 1.3% active; CHO-K1 KCNQ1, FluxOR thallium flux fluorescence; hits give high values; P51787;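 active means compounds whose thallium flux B-score, printed positive for inhibition, exceeds three library SD while starting fluorescence stays within three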;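 further: channel opened by potassium depolarization with thallium stimulus after 20 min compound exposure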
Kir21 block = blocks the mouse Kir2.1 inward-rectifier potassium channel. P35561. HEK293-Kir2.1, FluxOR thallium flux fluorescence; hits give low values. B-score at 10 µM. 310,000 tested, 0.85% active;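 active means fluorescence ratio B-score at or below minus 3 SD of library scores, with starting-brightness B-score within 2 SD, cut at about -4.2 in these data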;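 further: channel flux triggered by added potassium and thallium sulfate stimulus; B-score of peak minus minimum fluorescence over baseline after thallium stimulus; more negative B-score means stronger Kir2.1 block with less thallium influx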
KCNK3 inh = human KCNK3 channel inhibition, primary screen; 340,000 tested, 0.84% active; O14649; AID 602410; CHO-KCNK3 thallium flux, FluxOR fluorescence; hits give low values; B-score at 10 µM;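 active means B-score under library mean minus 4 SD, starting fluorescence ratio at most library mean plus 5 SD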;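 further: more negative B-score means stronger inhibition of thallium flux through KCNK3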
KCNK3 inh conf = human KCNK3 channel inhibition, confirmation assay; shares compounds with KCNK3 inh; CHO-KCNK3 thallium flux, FluxOR fluorescence; 0% buffer, 100% carvedilol maximal block; ratio percent of control, % at 10 µM; 2,400 tested, 99% active;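 active means ratio percent of control, averaged over triplicates, above buffer control mean plus 5 SD, cut at about 64% in these data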;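 further: ratio is the fluorescence rise from min to max over baseline after thallium stimulus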
KCNK3 noninduced = counter-screen for KCNK3 inhibitors: effect in non-induced cells | 2,400 tested, 40% active | thallium flux ratio (lower = more inhibition) at 10 µM | non-induced KCNK3 parental cells, FluxOR thallium flux; hits give low values | AID 651747 | shares compounds with KCNK3 inh;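 active means thallium flux ratio, averaged over three wells, more than 5 SD below the buffer control mean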;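 further: host cells are CHO cells without KCNK3 induction; ratio is peak minus trough fluorescence over baseline then normalized to buffer controls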
An asterisk follows results filed as active; i = inactive; · = no result given. Compounds with a hit are over-represented: about 3.7% of the library has one in this group of screens.

SMILES	KCNK9 block	KCNQ1 act	hERG protect	KCNQ1 inh	Kir21 block	KCNK3 inh	KCNK3 inh conf	KCNK3 noninduced
COc1ccc(Cl)cc1NC(=O)CN(C)CC(=O)Nc1ccccc1C(F)(F)F	i	i	-21	i	0.2	-9.1*	102*	i
CCN(Cc1ccc(OC)c(F)c1)C(=O)c1oc2ccccc2c1COC	i	i	-8	i	-2.5	-14*	94*	i
COc1ccc(-c2cn3nc(SCC(=O)NCC4CCCO4)ccc3n2)cc1 (stereo not given)	i	i	-11	i	-0.4	i	·	·
COc1ccccc1C(=O)Nc1ccnn1C1CCN(Cc2cnc(N(C)C)s2)CC1	i	i	-18	i	-0.96	i	·	·
COCCOC(=O)C1=C(C)N=C2SCCC(=O)N2C1/C=C/c1ccccc1 (stereo not given)	i	i	-6	i	0.76	-13*	105*	0.16*
C=CCn1c(SCc2csc(C)n2)nc2sc3c(c2c1=O)CCCC3	i	i	-9	i	0.02	-8.9*	122*	0.14*
COc1ccccc1-c1c(C)oc2c(CN3CCN(CCO)CC3)c(O)ccc2c1=O	i	i	-11	i	0.99	-20*	59*	i
Cc1ccc(OCC(COCc2ccccc2)NC(C)C)cc1 (stereo not given)	i	i	-9	i	-2.3	i	·	·
COc1ccccc1-c1cc(C(=O)N2CCOCC2)no1	i	i	-7	i	0.96	i	·	·
Nc1c2c(=O)[nH]c(O)cc2nn1-c1ccccc1	·	·	·	·	·	i	·	·
CC#CCN1c2ccccc2[C@]23C[C@@H](C(=O)OC)N(C(=O)c4ccc(Br)cc4)C2=NC(C(=O)OC)=C(C(=O)OC)[C@H]13	i	i	-4	i	-0.21	·	·	·
COc1ccc(-c2csc3ncn(-c4ccccc4OC)c(=O)c23)cc1OC	i	i	-2	i	-2.4	i	·	·
COn1c(=O)c(-c2cccs2)[n+]([O-])c2ccccc21	i	i	-11	i	-4	-10*	87*	0.11*
Cc1nc(N2CCCCC2)c2c(C)c(C(=O)Nc3cccc(C(F)(F)F)c3)sc2n1	i	i	-5	13*	-2.1	-11*	124*	0.12*
CC1CCc2c(sc(NC(=O)c3ccco3)c2C(=O)O)C1 (stereo not given)	i	i	-5	i	0.07	i	·	·
Cc1ccc(C(=O)Nc2ccc(Br)c(C(F)(F)F)c2)cc1	i	i	-22	i	-0.52	-9.3*	120*	i
CCOc1ccccc1OCCOCCN1CCN(Cc2ccccc2)CC1	i	i	-5	i	-2.8	i	·	·
Cc1ccccc1-c1nnc(SCC(=O)NC2CCCCC2)o1	i	i	-4	i	0.09	i	·	·
CC(C)n1nnc(-c2ccc(OCc3ccccc3F)cc2)n1	-7.9*	i	-7	i	0.15	-9.1*	99*	i
COCCn1c(/C=C/c2ccccc2)nc2ccccc21	i	i	-9	i	0	-8.8*	83*	i
Cc1cccc(NC(=O)COC(=O)c2ccc(C)c(S(=O)(=O)N3CCCCC3)c2)c1	·	·	·	·	·	-12*	97*	i
Clc1ccc2nncn2n1	i	i	-7	i	-0.11	i	·	·
CSc1ccc(CN(C)C(=O)COc2ccc(C(=O)c3ccccc3)cc2)cc1	i	i	-7	i	1.7	-9.4*	101*	i
Cc1cccc(C)c1NC(=O)NC1(C(=O)NCC2CCCO2)CCCCC1 (stereo not given)	i	i	-10	i	1.2	i	·	·
Cc1nc(N)[nH]c(=O)c1CCCNc1ccc([N+](=O)[O-])cc1	·	·	·	·	·	i	·	·
SMILES	KCNK9 block	KCNQ1 act	hERG protect	KCNQ1 inh	Kir21 block	KCNK3 inh	KCNK3 inh conf	KCNK3 noninduced
COc1ccccc1/C=N/NC(=O)c1cc2c(ccc3ccccc32)o1	i	i	-26	i	-2.6	-12*	85*	i
NC(=O)CSc1nc2ccccc2c(=O)n1Cc1ccco1	i	i	-5	i	-0.9	i	·	·
COc1ccc(Cl)cc1NC(=O)CN(C)C(=O)c1cc2c(s1)CCC(C)C2 (stereo not given)	i	i	-11	i	0.8	-8.8*	107*	i
Nn1c(SCC(=O)Nc2ccccc2)nnc1C1CCCCC1	i	i	-7	i	-1.4	i	·	·
CCOc1ccc(NC(=O)c2c(NC(=O)CNCCN3CCOCC3)sc3c2CCC3)cc1	i	i	-11	i	-2	i	·	·
Cc1cn(C2OC(COC(=O)c3ccccc3)C(O)C2O)c(=O)[nH]c1=O (stereo not given)	i	i	-14	i	0.31	i	·	·
COc1ccc(Cl)cc1NC(=O)CNCc1cccs1	i	i	-8	i	1.4	i	·	·
COc1ccc(CN(C)CC(=O)Nc2cccc3ccccc23)cc1F	i	i	-14	i	1.2	-11*	91*	i
Cc1onc(-c2ccc3c(c2)OCO3)c1-c1ccc2[nH]ccc2c1	i	i	-21	i	-0.57	-9.5*	95*	i
O=C(OCC(=O)N(CCc1ccccc1)Cc1ccccc1)c1cccc(O)c1	i	i	-4	i	-2.3	i	·	·
CN(c1ccccc1)S(=O)(=O)c1cccc(NC(=O)c2ccc3ncsc3c2)c1	-7.1*	i	-14	i	1.4	-9.5*	130*	0.14*
Cc1ccc(CNC(=O)Cn2c(=O)oc3ccccc32)o1	i	i	-4	i	1	-12*	77*	i
O=C(Nc1ccccc1)C1=C(O)CC(c2ccoc2)CC1=Nc1ccccc1 (stereo not given)	i	i	-8	i	-0.06	-8.8*	113*	0.16*
COc1cc(CC(=O)N(C)CC(=O)Nc2ccc(Cl)c(C(F)(F)F)c2)cc(OC)c1OC	i	i	-8	i	0.56	-9.2*	113*	i
O=C(Nc1ccccc1O)N1c2ccccc2Sc2ccccc21	i	i	-19	i	-0.1	-10*	103*	i
COCCN(C(=O)c1csnn1)C(C(=O)NC1CCCC1)c1ccccc1F (stereo not given)	i	i	-11	i	-0.51	i	·	·
